From ChEMBL document CHEMBL1134405 (J Med Chem, 2001)
Calls of active or inactive are those of the source. The rule behind the calls is not given here. Peptide text beside a SMILES is read from it.

How the values were obtained:
[1] = molecular target: Glucagon receptor (Rattus norvegicus, UniProt P30082); assay: IC50 value was expressed as inhibition of [125]glucagon specific binding.
How it was run: (§1)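 Incubation 10 min at 30 °C, then ice cooling and filtration on 0.45 μm cellulose acetate, gamma counting. Nonspecific binding taken with 1024 nM unlabeled peptide and subtracted. Read as % inhibition of specific binding. Triplicates, repeated twice.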

[2] = molecular target: Glucagon receptor (Rattus norvegicus) (UniProt P30082); assay: Relative binding by measuring competition for glucagon receptor between [125]glucagon and the compound.; how it was run: as §1
[3] = molecular target: T1, Adenylate cyclase (Rattus norvegicus) (UniProt D4A3N4+P26770+Q04400+P26769+Q03343+P40146+Q8CFM9+P21932); assay: Maximum stimulation of adenylate cyclase.; type: protein assay
[4] = molecular target: T1, Adenylate cyclase (Rattus norvegicus); assay: Adenylate cyclase stimulation; Inactive up to 100 uM.; type: protein assay

Glucagon receptor (Rattus norvegicus), sequence (P30082 whole entry): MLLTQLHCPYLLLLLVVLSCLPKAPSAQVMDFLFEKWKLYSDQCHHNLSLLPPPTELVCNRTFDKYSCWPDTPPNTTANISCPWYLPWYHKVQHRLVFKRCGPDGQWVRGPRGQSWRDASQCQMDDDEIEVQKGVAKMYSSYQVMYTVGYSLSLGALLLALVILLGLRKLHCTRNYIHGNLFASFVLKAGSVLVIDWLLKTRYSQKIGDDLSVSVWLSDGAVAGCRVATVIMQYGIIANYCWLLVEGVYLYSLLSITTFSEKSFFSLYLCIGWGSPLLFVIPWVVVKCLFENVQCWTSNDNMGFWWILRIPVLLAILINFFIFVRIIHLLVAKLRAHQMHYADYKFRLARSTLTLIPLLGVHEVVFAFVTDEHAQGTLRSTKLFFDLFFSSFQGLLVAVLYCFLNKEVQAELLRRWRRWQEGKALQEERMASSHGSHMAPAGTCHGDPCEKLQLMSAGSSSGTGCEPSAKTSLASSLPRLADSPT
Glucagon receptor, sequence (P30082 whole entry): as above

| SMILES | IC50 [1] [nM] | Relative binding [2] [%] | Max stimulation [3] [%] | IA [4] |
| --- | --- | --- | --- | --- |
| CSCC[C@H](NC(=O)[C@H](CC(C)C)NC(=O)[C@H](Cc1c[nH]c2ccccc12)NC(=O)[C@H](CCC(N)=O)NC(=O)[C@@H](NC(=O)[C@H](Cc1ccccc1)NC(=O)[C@H](CC(=O)O)NC(=O)[C@H](CCC(N)=O)NC(=O)[C@H](C)NC(=O)[C@H](CCCNC(=N)N)NC(=O)[C@H](CCCNC(=N)N)NC(C)=O)C(C)C)C(=O)N[C@@H](CC(N)=O)C(=O)N[C@H](C(N)=O)[C@@H](C)O | 2300 | – | – | – |
| CC(=O)N[C@@H]1CSSC[C@H](C(N)=O)NC(=O)[C@@H](Cc2ccc(O)cc2)NC(=O)[C@H](CCCCN)NC(=O)[C@@H](CO)NC(=O)[C@H](Cc2ccc(O)cc2)NC1=O | – | 0 | 0 | Inactive up to 100 uM |
| CSCC[C@H](NC(=O)[C@H](CC(C)C)NC(=O)[C@H](Cc1c[nH]c2ccccc12)NC(=O)[C@H](CCC(N)=O)NC(=O)[C@@H](NC(=O)[C@H](Cc1ccccc1)NC(=O)[C@H](CC(=O)O)NC(=O)[C@H](CCC(N)=O)NC(=O)[C@H](C)NC(=O)[C@H](CCCN=C(N)N)NC(=O)[C@H](CCCN=C(N)N)NC(C)=O)C(C)C)C(=O)N[C@@H](CC(N)=O)C(=O)N[C@H](C(N)=O)[C@@H](C)O | – | 0.065 | 0 | Inactive up to 100 uM |
| CC(=O)N[C@@H](CS)C(=O)N[C@@H](Cc1ccc(O)cc1)C(=O)N[C@@H](CO)C(=O)N[C@@H](CCCCN)C(=O)N[C@@H](Cc1ccc(O)cc1)C(=O)N[C@@H](CS)C(N)=O (Ac-CYSKYC-NH2) | – | 0 | 0 | Inactive up to 100 uM |
| CC(=O)N[C@@H](Cc1ccccc1)C(=O)N[C@@H](CS)C(=O)N[C@@H](CO)C(=O)N[C@@H](CC(=O)O)C(=O)N[C@@H](Cc1ccc(O)cc1)C(=O)N[C@@H](CS)C(=O)N[C@@H](CCCCN)C(=O)N[C@@H](Cc1ccc(O)cc1)C(=O)N[C@@H](CC(C)C)C(N)=O (Ac-FCSDYCKYL-NH2) | – | 30 | 0 | Inactive up to 100 uM |
| CC(=O)N[C@@H](Cc1ccccc1)C(=O)N[C@@H](CS)C(=O)N[C@@H](CO)C(=O)N[C@@H](CC(=O)O)C(=O)N[C@@H](Cc1ccc(O)cc1)C(=O)N[C@@H](CO)C(=O)N[C@@H](CS)C(=O)N[C@@H](Cc1ccc(O)cc1)C(=O)N[C@@H](CC(C)C)C(N)=O (Ac-FCSDYSCYL-NH2) | – | 24 | 0 | Inactive up to 100 uM |
| CC(=O)N[C@@H](Cc1ccccc1)C(=O)N[C@@H](CS)C(=O)N[C@@H](CO)C(=O)N[C@@H](CC(=O)O)C(=O)N[C@@H](Cc1ccc(O)cc1)C(=O)N[C@@H](CO)C(=O)N[C@@H](CS)C(=O)N[C@@H](Cc1ccc(O)cc1)C(=O)N[C@@H](CC(C)C)C(=O)N[C@@H](CC(=O)O)C(N)=O (Ac-FCSDYSCYLD-NH2) | – | 56 | 0 | Inactive up to 100 uM |
| CC(=O)N[C@@H](Cc1ccccc1)C(=O)N[C@H](C(=O)N[C@@H](CO)C(=O)N[C@@H](CS)C(=O)N[C@@H](Cc1ccc(O)cc1)C(=O)N[C@@H](CO)C(=O)N[C@@H](CCCCN)C(=O)N[C@@H](Cc1ccc(O)cc1)C(=O)N[C@@H](CS)C(=O)N[C@@H](CC(=O)O)C(N)=O)[C@@H](C)O (Ac-FTSCYSKYCD-NH2) | – | 32 | 0 | Inactive up to 100 uM |
| CSCC[C@H](NC(=O)[C@H](CC(C)C)NC(=O)[C@H](Cc1c[nH]c2ccccc12)NC(=O)[C@H](CCC(N)=O)NC(=O)[C@@H](NC(=O)[C@H](Cc1ccccc1)NC(=O)[C@H](CC(=O)O)NC(=O)[C@H](CCC(N)=O)NC(=O)[C@H](C)NC(=O)[C@H](CCCNC(=N)N)NC(=O)[C@H](CCCNC(=N)N)NC(=O)[C@H](CO)NC(=O)[C@H](CC(=O)O)NC(=O)[C@H](CC(C)C)NC(=O)[C@H](Cc1ccc(O)cc1)NC(=O)[C@H](CCCCN)NC(=O)[C@H](CO)NC(=O)[C@H](Cc1ccc(O)cc1)NC(=O)CCCCCc1ccccc1)C(C)C)C(=O)N[C@@H](CC(N)=O)C(=O)N[C@H](C(N)=O)[C@@H](C)O (HELM PEPTIDE1{[O=C(CCCCCc1ccccc1)[*:2]].Y.S.K.Y.L.D.S.R.R.A.Q.D.F.V.Q.W.L.M.N.T.[am]}$$$$V2.0) | 131 | – | – | – |
| CSCC[C@H](NC(=O)[C@H](CC(C)C)NC(=O)[C@H](Cc1c[nH]c2ccccc12)NC(=O)[C@H](CCC(N)=O)NC(=O)[C@@H](NC(=O)[C@H](Cc1ccccc1)NC(=O)[C@H](CC(=O)O)NC(=O)[C@H](CCC(N)=O)NC(=O)[C@H](C)NC(=O)[C@H](CCCNC(=N)N)NC(=O)[C@H](CCCNC(=N)N)NC(=O)[C@H](CO)NC(=O)[C@H](CC(=O)O)NC(=O)[C@H](CC(C)C)NC(=O)[C@H](Cc1ccc(O)cc1)NC(=O)[C@H](CCCCN)NC(=O)[C@H](CO)NC(=O)[C@H](Cc1ccc(O)cc1)NC(=O)CCCc1ccccc1)C(C)C)C(=O)N[C@@H](CC(N)=O)C(=O)N[C@H](C(N)=O)[C@@H](C)O (HELM PEPTIDE1{[O=C(CCCc1ccccc1)[*:2]].Y.S.K.Y.L.D.S.R.R.A.Q.D.F.V.Q.W.L.M.N.T.[am]}$$$$V2.0) | 21.2 | – | – | – |
| CC(=O)N[C@@H](Cc1ccccc1)C(=O)N[C@H]1CSSC[C@@H](C(=O)N[C@@H](CCCCN)C(=O)N[C@@H](Cc2ccc(O)cc2)C(=O)N[C@@H](CC(C)C)C(N)=O)NC(=O)[C@H](Cc2ccc(O)cc2)NC(=O)[C@H](CC(=O)O)NC(=O)[C@H](CO)NC1=O (HELM PEPTIDE1{[ac].F.C.S.D.Y.C.K.Y.L.[am]}$PEPTIDE1,PEPTIDE1,3:R3-7:R3$$$V2.0) | – | 62 | 0 | Inactive up to 100 uM |
| CC(=O)N[C@@H](Cc1ccccc1)C(=O)N[C@H]1CSSC[C@@H](C(=O)N[C@@H](Cc2ccc(O)cc2)C(=O)N[C@@H](CC(C)C)C(=O)N[C@@H](CC(=O)O)C(N)=O)NC(=O)[C@H](CO)NC(=O)[C@H](Cc2ccc(O)cc2)NC(=O)[C@H](CC(=O)O)NC(=O)[C@H](CO)NC1=O (HELM PEPTIDE1{[ac].F.C.S.D.Y.S.C.Y.L.D.[am]}$PEPTIDE1,PEPTIDE1,3:R3-8:R3$$$V2.0) | – | 30 | 0 | Inactive up to 100 uM |
| CC(=O)N[C@@H](Cc1ccccc1)C(=O)N[C@H]1CSSC[C@@H](C(=O)N[C@@H](Cc2ccc(O)cc2)C(=O)N[C@@H](CC(C)C)C(N)=O)NC(=O)[C@H](CO)NC(=O)[C@H](Cc2ccc(O)cc2)NC(=O)[C@H](CC(=O)O)NC(=O)[C@H](CO)NC1=O (HELM PEPTIDE1{[ac].F.C.S.D.Y.S.C.Y.L.[am]}$PEPTIDE1,PEPTIDE1,3:R3-8:R3$$$V2.0) | – | 24 | 0 | Inactive up to 100 uM |
| CC(=O)N[C@@H](Cc1ccccc1)C(=O)N[C@H](C(=O)N[C@@H](CO)C(=O)N[C@H]1CSSC[C@@H](C(=O)N[C@@H](CC(=O)O)C(N)=O)NC(=O)[C@H](Cc2ccc(O)cc2)NC(=O)[C@H](CCCCN)NC(=O)[C@H](CO)NC(=O)[C@H](Cc2ccc(O)cc2)NC1=O)[C@@H](C)O (HELM PEPTIDE1{[ac].F.T.S.C.Y.S.K.Y.C.D.[am]}$PEPTIDE1,PEPTIDE1,5:R3-10:R3$$$V2.0) | – | 43 | 0 | Inactive up to 100 uM |
